In ChEMBL document CHEMBL1765028 (Bioorg Med Chem, 2011):
The source made the active and inactive calls. No cut-off for these calls is given here.

Key:
[1] = tested on: Trypanosoma brucei rhodesiense; assay: Antiparasitic activity against Trypanosoma brucei rhodesiense STIB900; format: functional, organism-based
Outline: (§1)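 Compounds tested in vitro as hydrochloride salts against Plasmodium falciparum K1 or Trypanosoma brucei rhodesiense STIB900.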

[2] = Selectivity index, ratio of IC50 for rat L6 cells to IC50 for Plasmodium falciparum K1; format: toxicity, cell-based; conditions: L6 cells versus Plasmodium falciparum K1, read-out: Ratio IC50
Outline: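 Selectivity index is IC50 for L6 rat myoblasts divided by IC50 for P. falciparum K1. Both IC50s were measured in vitro.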

[3] = tested on: Poly(dA-dT)oligonucleotide
[4] = tested on: L6; assay: Cytotoxicity against rat L6 cells; format: cell-based
Outline: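 Cultured L6 rat myoblast cells were used to measure IC50 cytotoxicity.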

[5] = tested on: Plasmodium falciparum; assay: Antiparasitic activity against Plasmodium falciparum K1; format: functional, organism-based; outline: as §1
[6] = Selectivity index, ratio of IC50 for rat L6 cells to IC50 for Trypanosoma brucei rhodesiense STIB900; format: toxicity, cell-based; conditions: L6 cells versus Trypanosoma brucei rhodesiense STIB900, read-out: Ratio IC50
Outline: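 Selectivity index is IC50 for L6 rat myoblasts divided by IC50 for T. b. rhodesiense STIB900. Both IC50s were measured in vitro.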

[7] = tested on: Trypanosoma brucei rhodesiense; assay: Antiparasitic activity against Trypanosoma brucei rhodesiense STIB900 infected in mouse assessed as mean relapse day of parasitemia at 5 mg/kg, ip for 4 days; format: functional; conditions: route intraperitoneal
Outline: (§2)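 Acute STIB900 mouse model. Hydrochloride salts were given intraperitoneally at 5 mg/kg/day on four consecutive days. Cure is the number of mice surviving and parasite-free on day 60. Relapse is the mean day parasitemia reappears.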

[8] = tested on: Trypanosoma brucei rhodesiense; assay: Antiparasitic activity against Trypanosoma brucei rhodesiense STIB900 infected in mouse assessed as cured at 5 mg/kg, ip for 4 days; format: functional, organism-based; parameters: dose 5 mg/kg; outline: as §2

Compound: N=C(N)c1ccc(-c2ccc(-c3nc4ccc(C(=N)N)cc4[nH]3)cc2)cc1
- IC50 [1]: 7.7 nM
- selectivity ratio [2]: 34000
- ΔTm [3]: > 27 °C
- IC50 [4]: 17 µM
- IC50 [5]: 0.5 nM

Compound: Cl.Cl.N=C(N)c1ccc(-c2ccc3cc(-c4ccc(C(=N)N)s4)[nH]c3c2)cc1
- IC50 [1]: 4 nM
- selectivity ratio [6]: 550
- selectivity ratio [2]: 198
- ΔTm [3]: > 27 °C
- IC50 [4]: 2.2 µM
- Activity [7]: 17 days
- IC50 [5]: 11.1 nM

Compound: Cl.Cl.N=C(N)c1ccc(-c2ccc3cc(-c4ccc(C(=N)N)cc4)[nH]c3c2)cc1
- IC50 [1]: 3 nM
- selectivity ratio [6]: 1130
- Activity [8]: inactive
- selectivity ratio [2]: 653
- ΔTm [3]: > 27 °C
- IC50 [4]: 3.4 µM
- Activity [7]: 20 days
- IC50 [5]: 5.2 nM

Compound: N=C(N)c1ccc(-c2ccc(-c3ccc(C(=N)N)cc3)o2)cc1 [FURAMIDINE]
- Activity [7]: 20 days

Compound: Cl.Cl.N=C(N)c1ccc(-c2ccc3[nH]c(-c4ccc(C(=N)N)cc4)nc3c2)cc1
- IC50 [1]: 4 nM
- selectivity ratio [6]: 15600
- Activity [8]: inactive
- selectivity ratio [2]: 16900
- ΔTm [3]: > 27 °C
- IC50 [4]: 62.4 µM
- Activity [7]: 18 days
- IC50 [5]: 3.7 nM

Compound: Cl.Cl.N=C(N)c1ccc(-c2ccc3cc(-c4ccc(C(=N)N)o4)[nH]c3c2)cc1
- IC50 [1]: 17 nM
- selectivity ratio [6]: 541
- Activity [8]: inactive
- selectivity ratio [2]: 736
- ΔTm [3]: 24.9 °C
- IC50 [4]: 9.2 µM
- Activity [7]: 18 days
- IC50 [5]: 12.5 nM

Compound: N=C(N)c1ccc(-c2cc3ccc(C(=N)N)cc3[nH]2)cc1 [DAPI]
- IC50 [1]: 18 nM
- selectivity ratio [6]: 48
- ΔTm [3]: > 27 °C
- Activity [7]: 17 days

Compound: Cl.Cl.Cn1c(-c2ccc(C(=N)N)cc2)nc2cc(-c3ccc(C(=N)N)cc3)ccc21
- IC50 [1]: 15 nM
- selectivity ratio [6]: > 11300
- Activity [8]: inactive
- selectivity ratio [2]: > 130000
- ΔTm [3]: 11.2 °C
- IC50 [4]: > 169 µM
- Activity [7]: 11 days
- IC50 [5]: 1.3 nM

Compound: N=C(N)c1ccc(-c2ccc(-c3cc4ccc(C(=N)N)cc4[nH]3)cc2)cc1
- IC50 [1]: 2 nM
- ΔTm [3]: > 27 °C
- IC50 [4]: 10.5 µM
- IC50 [5]: 3.3 nM

Compound: Cl.Cl.N=C(N)c1ccc(-c2ccc3nc(-c4ccc(C(=N)N)cc4)n(O)c3c2)cc1
- IC50 [1]: 484 nM
- selectivity ratio [6]: 256
- Activity [8]: inactive
- selectivity ratio [2]: 6890
- ΔTm [3]: 12.2 °C
- IC50 [4]: 124 µM
- Activity [7]: 8 days
- IC50 [5]: 18 nM

Compound: Cl.Cl.N=C(N)c1ccc(-c2ccc3cc(-c4cnccc4C(=N)N)[nH]c3c2)cc1
- IC50 [1]: 4 nM
- selectivity ratio [6]: 650
- selectivity ratio [2]: 265
- ΔTm [3]: > 27 °C
- IC50 [4]: 2.6 µM
- Activity [7]: 24 days
- IC50 [5]: 9.8 nM

Compound: N=C(N)c1ccc(OCCCCCOc2ccc(C(=N)N)cc2)cc1 [PENTAMIDINE]
- IC50 [4]: 46 µM
- Activity [7]: 20 days

Compound: Cl.Cl.N=C(N)c1ccc(-c2ccc3[nH]c(-c4ccc(C(=N)N)cc4)cc3c2)cc1
- IC50 [1]: 3 nM
- selectivity ratio [6]: 2330
- selectivity ratio [2]: 1180
- ΔTm [3]: 23.7 °C
- IC50 [4]: 6.7 µM
- Activity [7]: 20 days
- IC50 [5]: 5.7 nM

Compound: Cl.Cl.N=C(N)c1ccc(-c2ccc3[nH]c(-c4ccc(C(=N)N)s4)cc3c2)cc1
- IC50 [1]: 2 nM
- selectivity ratio [6]: 4950
- selectivity ratio [2]: 1390
- ΔTm [3]: 25.5 °C
- IC50 [4]: 9.9 µM
- Activity [7]: 17 days
- IC50 [5]: 7.1 nM

Compound: Cl.Cl.N=C(N)c1ccc(-c2ccc3cc(-c4cc(C(=N)N)ccn4)[nH]c3c2)cc1
- IC50 [1]: 5 nM
- selectivity ratio [6]: 2320
- selectivity ratio [2]: 644
- ΔTm [3]: > 27 °C
- IC50 [4]: 11.6 µM
- Activity [7]: 24 days
- IC50 [5]: 18 nM
